Assay outcomes as filed in PubChem BioAssay.
Only some compounds are listed: those with a hit (about 0.89% of all), similar ones and a draw of the others.
ABCB6 inh MLPCN = blocks the human ABCB6 transporter | AID 602162 | Q9NP58 | actives 0.19% (n = 360,000) | K562-ABCB6 porphyrin accumulation, flow cytometry, 1 h; hits give low values | fluorescence ratio to DMSO, % at 10 µM;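 active = fluorescence ratio to DMSO below 75%, the collection mean minus 3 SD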;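 note: signal is porphyrin accumulated inside mitochondria; 100% equals median channel fluorescence of DMSO control wells; lower ratio means ABCB6 inhibition with less porphyrin fluorescence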
iPSC survival up = increases survival of single human iPS cells; hiPSC single-cell survival, ATPlite luminescence; 100% = ROCK inhibitor wells, 0% = DMSO; survival enhancement, % at 20 µM; actives 0.044% (n = 360,000); in the data active = survival enhancement above about 18%;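 note: cells exposed to compounds for 16 hours before the ATP read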
PG9 Ab binder = binds the HIV-1 gp120 antibody PG9. TR-FRET gp120-PG9 antibody binding. inhibition, % at 6.7 µM. actives 0.43% (n = 360,000). AID 624416; in the data active = inhibition above about 8.5%
Arrestin-AP2 inh = blocks beta-arrestin peptide binding to AP2 adaptin. FITC-arrestin peptide / GST-AP2 beads, flow cytometry; AP2 beta2 appendage carries R879A mutation. inhibition, % at 10 µM. actives 0.31% (n = 340,000). AID 504490;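 active = inhibition above a set limit, near 3 SD of compounds lacking own fluorescence, cut at about 54% in these data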;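 note: plate controls were DMSO wells for no effect and 5 µM unlabelled arrestin peptide for full effect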
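Measured by: flow cytometry, FL1 (488/535 nm); Material: AP2 appendage R879A on GSH beads; Evaluation: percent response; Timing: pre-incubation 12 min, peptide binding 1 h, room temperature; Also added: 50 nM FITC-arrestin peptide; Medium: PBS with 0.05% Tween 20 and 0.1% BSA.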
PG9 bind confirm = PG9 antibody binding, confirmed | AID 651571 | actives 90% (n = 1,500) | shares compounds with PG9 Ab binder | TR-FRET PG9 antibody binding, biochemical | inhibition, % at 6.7 µM; in the data active = inhibition above about 9%
PGV04 counter = PGV04 control antibody binding, counter-screen; shares compounds with PG9 Ab binder; TR-FRET PGV04 antibody-gp120 binding, biochemical; inhibition, % at 6.7 µM; actives 95% (n = 1,500); in the data active = inhibition above about 9.5%
PG9 bind DR = PG9 antibody binding, dose response; IC50, µM; shares compounds with PG9 Ab binder; TR-FRET PG9 antibody-gp120 binding inhibition; 95 tested, under 10 active; in the data active = IC50 below about 10 µM
PGV04 binding DR = PGV04 binding, dose response counter-screen; TR-FRET binding to control antibody PGV04; IC50, µM; shares compounds with PG9 Ab binder; actives 20% (n = 95)
PG126 DR counter = PG126 binding, dose response counter-screen | shares compounds with PG9 Ab binder | TR-FRET binding to antibody PG126, counterscreen | IC50, µM | actives 20% (n = 95) | AID 651939
* marks the source's active call; other numbers are inactive results. Cut-off read from the data, not from the text of the source, unless noted: active = IC50 below about 9 µM; inactive = the rest.

COCCNc1nc2sc3c(c2c(=O)n1Cc1ccco1)CCCCC3 was read as ABCB6 inh MLPCN 98.0, PG9 Ab binder 8.7*, Arrestin-AP2 inh 12.2, PG9 bind confirm 10.2* and PGV04 counter 11.0*.
O=C(Nc1nc2ccccc2c(=O)s1)c1ccc(F)cc1Cl was read as ABCB6 inh MLPCN 101.0, iPSC survival up -0.4, PG9 Ab binder 70.7*, Arrestin-AP2 inh 8.1, PG9 bind confirm 60.0* and PGV04 counter 77.2*.
For C[C@H](CO)N1C[C@H](C)[C@@H](CN(C)C(=O)Nc2ccc3c(c2)OCO3)OCc2cn(nn2)CCCC1=O the results were PG9 Ab binder 0.5.
`O=c1cc(CSc2nnnn2-c2ccccc2)nc2sccn12` gave ABCB6 inh MLPCN 96.0, iPSC survival up 0.8, PG9 Ab binder -0.3 and Arrestin-AP2 inh 24.9.
For CC(Oc1ccccc1)C(=O)Nc1nc(-c2ccccn2)cs1 (stereo not given) the results were ABCB6 inh MLPCN 93.0, iPSC survival up 0.0, PG9 Ab binder -1.2 and Arrestin-AP2 inh 25.3.
Screening CCSc1nnc(NC(=O)c2cc3c(s2)CCCC3)s1 returned ABCB6 inh MLPCN 103.0, iPSC survival up 0.5, PG9 Ab binder 11.7*, Arrestin-AP2 inh -0.3, PG9 bind confirm 22.5*, PGV04 counter 18.4*, PG9 bind DR >67, PGV04 binding DR inactive and PG126 DR counter inactive.
`CS(=O)(=O)c1ccc2nc(NC(=O)c3ccc(Cl)cc3)sc2c1` gave ABCB6 inh MLPCN 100.0, iPSC survival up -0.3, PG9 Ab binder 58.0*, Arrestin-AP2 inh 3.5, PG9 bind confirm 51.4* and PGV04 counter 64.5*.
Screening COc1cccc(C(=O)N[C@H](C(=O)N2CCC[C@H]2C(=O)NCc2ccccc2)C2CCCCC2)c1 returned PG9 Ab binder -1.0.
Screening CCCn1c(/C=C/c2cc[n+](C)cc2)nc2ccccc21 returned ABCB6 inh MLPCN 99.0, iPSC survival up 0.3, PG9 Ab binder 10.2*, Arrestin-AP2 inh -5.7, PG9 bind confirm 13.0* and PGV04 counter 15.3*.
`COc1ccc(C(C(=O)NC2CCCC2)N2CCc3ccccc32)cc1` (stereo not given) gave ABCB6 inh MLPCN 114.0, iPSC survival up 0.5, PG9 Ab binder 11.7*, Arrestin-AP2 inh -1.6, PG9 bind confirm 24.6* and PGV04 counter 33.8*.
Cc1nc2c(Br)c3nc(C(F)(F)F)[nH]c3c(Br)c2[nH]1 was read as ABCB6 inh MLPCN 103.0, iPSC survival up -1.1 and Arrestin-AP2 inh -1.2.
`CCOC(=O)c1nn(-c2ccc(C)cc2)c(=O)cc1OCC(=O)Nc1cc(C)ccc1OC` gave ABCB6 inh MLPCN 97.0, iPSC survival up 0.1, PG9 Ab binder -1.0 and Arrestin-AP2 inh -1.1.
`O=c1[nH]c(SCCOc2ccccc2)nc2ccccc12` gave ABCB6 inh MLPCN 94.0, iPSC survival up -1.7, PG9 Ab binder 39.5*, Arrestin-AP2 inh -5.7, PG9 bind confirm 32.6* and PGV04 counter 51.8*.
Screening CC(=O)Nc1ccc(S(=O)(=O)NCC2CCN(C(=O)C(=O)c3cccs3)CC2)cc1 returned PG9 Ab binder -2.0.
Cc1ccc(-n2nnnc2SCC(=O)NNC(=O)c2ccc([N+](=O)[O-])cc2)cc1 was read as ABCB6 inh MLPCN 99.0, iPSC survival up -0.3, PG9 Ab binder 4.1 and Arrestin-AP2 inh -17.2.
For C=CCn1c(C)c(C(=O)OCC)c2cc(O)c3ccccc3c21 the results were ABCB6 inh MLPCN 97.0, iPSC survival up -0.2, PG9 Ab binder 11.4*, Arrestin-AP2 inh -15.2, PG9 bind confirm 3.7, PGV04 counter 3.3, PG9 bind DR >67, PGV04 binding DR >67 and PG126 DR counter >67.
